SKKanGAS inh: blocks kanamycin growth of S. pyogenes SKKanGAS strain; BacTiter-Glo, 6 h; inhibition, % at 7.5 µM; 1.3% of 300,000 active; AID 1662;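 active = mean replicate score, as percent of positive control median, at least 50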;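 also: strain carries kanamycin resistance gene driven by streptokinase promoter and grows in 40 µg/ml kanamycin; loss of luminescence reflects streptokinase promoter inhibition or plain growth inhibition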
XBP1 UPR activ: adaptive UPR (XBP1) activation; CHO-XBP1 luciferase reporter, IRE1-XBP1 UPR activation, luminescence; percent of tunicamycin response, DMSO as zero; activation, % at 20 µM; 0.33% of 330,000 active;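 active = versus positive control, 20 µM dose yields 30% or more activation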
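Material: CHO-XBP1 cells stably carrying IRE1-XBP1-driven luciferase reporter | Medium: F12 with 10% serum | Compound dosing: 20 µM single concentration, DMSO 1% | Incubation: Overnight seeding at 37 °C, 6 h compound treatment at 37 °C | Detection: Steady-Glo luminescence read | Read-out basis: % activation of reporter signal versus tunicamycin and DMSO controls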
CHOP UPR activ: activators of apoptotic arm of unfolded protein response (CHOP); CHO-CHOP luciferase reporter, UPR activation, luminescence; percent of tunicamycin response over DMSO baseline; 0.34% of 330,000 active; activation, % at 10 µM; AID 449763;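 active = at 10 µM dose, activation of 40% or more, normalized to positive control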
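Material: CHO-CHOP cells, stable luciferase reporter of PERK-eIF2a-CHOP signalling; quantity: 500 reporter cells seeded per well; buffer or medium: F12 medium containing 10% fetal bovine serum; compound: one dose, 10 µM in 0.5% DMSO; incubation: 6 h compound treatment, 37 °C; measured by: Steady-Glo luciferase luminescence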
CSC inhib: cancer stem cell inhibition; cancer stem cell-like cells viability, luminescence; 1.1% of 300,000 active; AID 2717; inhibition, % at 7.5 µM; in the data active = inhibition above about 75%; tested in HMLE shEcad cells
Beta apoptosis: beta cell apoptosis inhibition; protection from apoptosis, % (test concentration not listed); INS-1E cytokine-induced death, ATP luminescence, 48 h; percent of positive-control rescue, neutral wells zero; 0.8% of 300,000 active;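 active = Every replicate reaches about 75%, or at least half do and their mean reaches it too, limit read from the data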;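 also: higher means more ATP so stronger rescue from cytokine killing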
Mdm2-MdmX inh: human Mdm2/MdmX binding inhibition. SaOS-2 split-luciferase Mdm2/MdmX complementation, luminescence. inhibition, % at 8 µM. 3% of 330,000 active. AID 485346;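 active = inhibition of at least 50% at 8 µM in the primary screen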
Target sequence (O15151 whole entry, looked up): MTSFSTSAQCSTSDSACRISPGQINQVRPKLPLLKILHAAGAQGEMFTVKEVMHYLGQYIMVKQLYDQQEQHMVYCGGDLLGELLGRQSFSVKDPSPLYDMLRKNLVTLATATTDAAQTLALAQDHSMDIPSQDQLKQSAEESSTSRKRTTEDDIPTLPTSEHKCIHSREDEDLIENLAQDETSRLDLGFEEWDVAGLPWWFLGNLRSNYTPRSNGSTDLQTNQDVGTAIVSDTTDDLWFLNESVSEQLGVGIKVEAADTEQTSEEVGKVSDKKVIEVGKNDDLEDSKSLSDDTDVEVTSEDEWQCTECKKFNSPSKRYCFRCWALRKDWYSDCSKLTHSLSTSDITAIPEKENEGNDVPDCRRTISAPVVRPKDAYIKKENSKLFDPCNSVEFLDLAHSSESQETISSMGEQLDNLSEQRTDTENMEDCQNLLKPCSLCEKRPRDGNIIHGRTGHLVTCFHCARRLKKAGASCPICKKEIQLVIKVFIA
Target sequence (Q00987 whole entry, looked up): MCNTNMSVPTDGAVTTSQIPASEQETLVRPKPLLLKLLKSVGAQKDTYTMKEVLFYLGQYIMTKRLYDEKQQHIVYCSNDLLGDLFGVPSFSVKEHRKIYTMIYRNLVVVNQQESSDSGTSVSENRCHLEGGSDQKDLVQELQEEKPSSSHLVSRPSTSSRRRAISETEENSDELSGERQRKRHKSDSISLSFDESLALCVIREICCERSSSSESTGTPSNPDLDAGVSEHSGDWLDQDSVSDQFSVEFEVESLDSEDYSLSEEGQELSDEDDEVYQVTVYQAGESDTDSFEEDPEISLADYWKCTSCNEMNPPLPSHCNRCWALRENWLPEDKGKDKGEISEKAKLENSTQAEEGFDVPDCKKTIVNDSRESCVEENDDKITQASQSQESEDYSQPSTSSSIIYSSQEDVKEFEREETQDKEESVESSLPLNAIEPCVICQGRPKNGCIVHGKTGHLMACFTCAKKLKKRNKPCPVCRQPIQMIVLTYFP
Mdm2-MdmX conf: confirmation of human Mdm2/MdmX interaction inhibitors; shares compounds with Mdm2-MdmX inh; Mdm2-MdmX binding, luminescent assay; inhibition, % at 8 µM; 55% of 10,000 active; AID 489028; in the data active = inhibition above about 40%
FLuc counter: counter-screen for Mdm2/MdmX inhibitors: full-length luciferase; shares compounds with Mdm2-MdmX inh; inhibition, % at 8 µM; AID 504607; SaOS-2 full-length luciferase counterscreen, luminescence; 77% of 6,200 active;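 active = mean inhibition at 8 µM reaching about 37%, which flags the compound as non-specific, limit read from the data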;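 also: p53-null SaOS-2 cells with luciferase driven by a doxycycline-inducible promoter; compound on cells about two nights before reading with doxycycline added after day one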
Numbers stand for hits. Shown are actives, neighbours in structure and some others; about 4.8% of the full set was active somewhere.

For CCOC(=O)c1cc([N+](=O)[O-])sc1NC(=O)c1ccc(S(=O)(=O)N2CC3(C)CC2CC(C)(C)C3)cc1 (stereo unspecified) the results were SKKanGAS inh inactive, XBP1 UPR activ inactive, CHOP UPR activ inactive, CSC inhib inactive, Beta apoptosis inactive, Mdm2-MdmX inh 95.1, Mdm2-MdmX conf 51.1 and FLuc counter 57.2.
`CN(C)C1CCN(C(=O)c2cccc(OC3CCN(S(=O)(=O)N(C)C)CC3)c2)C1` (stereo unspecified) gave SKKanGAS inh inactive, XBP1 UPR activ inactive, CHOP UPR activ inactive, CSC inhib inactive, Beta apoptosis inactive and Mdm2-MdmX inh inactive.
Screening Cn1c(=O)c(C(=O)CCl)c(N)n(Cc2ccccc2)c1=O returned SKKanGAS inh inactive, XBP1 UPR activ inactive, CHOP UPR activ inactive, CSC inhib inactive, Beta apoptosis inactive, Mdm2-MdmX inh 58, Mdm2-MdmX conf 46 and FLuc counter 86.
Screening COCCN=C1NN=C(c2cc(C)n(CC3CCCO3)c2C)CS1 (stereo unspecified) returned SKKanGAS inh inactive, XBP1 UPR activ inactive, CHOP UPR activ inactive, CSC inhib inactive, Beta apoptosis inactive and Mdm2-MdmX inh inactive.
`COC(=O)c1ccc(COc2ccccc2/C=N/NS(=O)(=O)c2ccccc2)cc1` gave SKKanGAS inh inactive, XBP1 UPR activ inactive, CHOP UPR activ inactive, CSC inhib inactive, Beta apoptosis inactive, Mdm2-MdmX inh 52.0, Mdm2-MdmX conf 51.8 and FLuc counter 114.7.
CC(C)(C)OC(=O)N1CCC(CC2CC(c3cccc(Br)c3)=NO2)(C(=O)O)CC1 (stereo unspecified) was read as SKKanGAS inh inactive, XBP1 UPR activ inactive, CHOP UPR activ inactive, CSC inhib inactive and Mdm2-MdmX inh inactive.
CC1Oc2ccccc2N(CC(=O)NCCN2CCOCC2)C1=O (stereo unspecified) was read as SKKanGAS inh inactive, XBP1 UPR activ inactive, CHOP UPR activ inactive, CSC inhib inactive, Beta apoptosis inactive and Mdm2-MdmX inh inactive.
For CC(C)Nc1ccc(Nc2ccnc3cc4ccccc4cc23)cc1 the results were SKKanGAS inh inactive, XBP1 UPR activ inactive, CHOP UPR activ inactive, CSC inhib 108.0, Beta apoptosis 125.3, Mdm2-MdmX inh 95.3, Mdm2-MdmX conf 100.4 and FLuc counter 51.4.
Screening Cc1nnc(N2CCCC(C(=O)NCc3ccccc3F)C2)c2nn(-c3ccccc3)c(C)c12 (stereo unspecified) returned SKKanGAS inh inactive, XBP1 UPR activ inactive, CHOP UPR activ inactive, CSC inhib inactive, Beta apoptosis inactive, Mdm2-MdmX inh 68.5 and Mdm2-MdmX conf inactive.
`CC1(C)Cc2c(c(N3CCOCC3)nc3snc(N)c23)CO1` gave SKKanGAS inh inactive, XBP1 UPR activ inactive, CHOP UPR activ inactive, CSC inhib inactive, Beta apoptosis inactive, Mdm2-MdmX inh 83 and Mdm2-MdmX conf inactive.
For O=C(Nc1ccccc1)c1ccccc1NS(=O)(=O)c1ccc(Cl)s1 the results were SKKanGAS inh inactive, XBP1 UPR activ inactive, CHOP UPR activ inactive, CSC inhib inactive, Beta apoptosis inactive, Mdm2-MdmX inh 85, Mdm2-MdmX conf 62 and FLuc counter inactive.
COc1cc(NC(=O)CCc2nnc3ccc(N4CCN(C)CC4)nn23)cc(OC)c1 was read as SKKanGAS inh inactive, XBP1 UPR activ inactive, CHOP UPR activ inactive, CSC inhib inactive, Beta apoptosis inactive and Mdm2-MdmX inh inactive.
Screening CCC/C(C)=N/NC(=O)c1ccccc1O returned SKKanGAS inh inactive, XBP1 UPR activ inactive, CHOP UPR activ inactive, CSC inhib inactive, Beta apoptosis inactive and Mdm2-MdmX inh inactive.
O=c1[nH]c(=O)n(CCc2ccc(F)cc2)c(O)c1C=NCc1ccc2c(c1)OCO2 was read as SKKanGAS inh inactive, XBP1 UPR activ inactive, CHOP UPR activ inactive, Beta apoptosis inactive, Mdm2-MdmX inh 80 and Mdm2-MdmX conf inactive.
CCCCNc1c(-c2cccc(-c3ccc(OC)cc3)c2)nc2cc(C)ccn12 was read as XBP1 UPR activ inactive, CHOP UPR activ inactive, Beta apoptosis inactive, Mdm2-MdmX inh 92 and Mdm2-MdmX conf inactive.
For O=C(CCCc1nc2ccccc2s1)Nc1nccs1 the results were SKKanGAS inh inactive, XBP1 UPR activ inactive, CHOP UPR activ inactive, CSC inhib inactive and Mdm2-MdmX inh inactive.
`COC(=O)c1ccc2c(=O)n(CCCCCC(=O)N3CCN(c4ccc(F)cc4)CC3)c(=O)[nH]c2c1` gave SKKanGAS inh inactive, XBP1 UPR activ inactive, CHOP UPR activ inactive, CSC inhib inactive, Beta apoptosis inactive, Mdm2-MdmX inh 67.1 and Mdm2-MdmX conf inactive.
Screening CCCCNc1c(-c2cccc(-c3ccc(OC)cc3)c2)nc2ccc(C)cn12 returned SKKanGAS inh 63, XBP1 UPR activ inactive, CHOP UPR activ inactive, CSC inhib 114, Beta apoptosis 92, Mdm2-MdmX inh 99, Mdm2-MdmX conf 56 and FLuc counter 66.
Screening Cc1cc(NC(=O)CSc2nc(C)c(C)c(=O)[nH]2)no1 returned SKKanGAS inh inactive, XBP1 UPR activ inactive, CHOP UPR activ inactive, CSC inhib inactive, Beta apoptosis inactive and Mdm2-MdmX inh inactive.
For Cc1ccc(S(=O)(=O)N2CCCCC2)cc1NC(=O)c1ccccn1 the results were SKKanGAS inh inactive, XBP1 UPR activ inactive, CHOP UPR activ inactive, CSC inhib inactive, Beta apoptosis inactive and Mdm2-MdmX inh inactive.
For O=C(CNC(=O)c1ccco1)NCC(=O)OCC(=O)c1ccc(Cl)c([N+](=O)[O-])c1 the results were SKKanGAS inh inactive, XBP1 UPR activ inactive, CHOP UPR activ inactive, CSC inhib inactive, Beta apoptosis inactive and Mdm2-MdmX inh inactive.
For Cn1cc(C(=O)N/N=C/c2ccc3c(c2)OCO3)c2ccccc21 the results were SKKanGAS inh inactive, XBP1 UPR activ inactive, CHOP UPR activ inactive, CSC inhib inactive, Beta apoptosis inactive, Mdm2-MdmX inh 65.9, Mdm2-MdmX conf 44.0 and FLuc counter 64.1.
`Cc1cc(C)n(CC(=O)NNC(=O)C2CC(=O)N(Cc3ccccc3Cl)C2)n1` (stereo unspecified) gave SKKanGAS inh inactive, XBP1 UPR activ inactive, CHOP UPR activ inactive, CSC inhib inactive, Beta apoptosis inactive and Mdm2-MdmX inh inactive.
Screening CCNC(=S)N=Nc1c(O)n(Cc2ccc(Cl)cc2)c2ccccc12 returned SKKanGAS inh inactive, XBP1 UPR activ inactive, CHOP UPR activ inactive, CSC inhib inactive, Beta apoptosis inactive and Mdm2-MdmX inh inactive.

Source: PubChem (several laboratories)
